Data set [1] relates to RAW264.7. In words: Antiinflammatory activity against LPS-stimulated mouse RAW264.7 cells assessed as inhibition of TNFalpha accumulation at 10 uM pretreated for 2 hrs before LPS challenge after 22 hrs by ELISA relative to control. The data set is classed as functional. A digest of the protocol: (§1)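 RAW 264.7 cells plated at 4.0 × 10⁵/plate at 37 °C, 5% CO₂, pretreated 2 h with compound or vehicle, then LPS added for 22 h. Secreted cytokine in media measured by ELISA and normalized to total protein of lysed cell pellets from parallel plates. Expressed as percent of LPS control; mean with SE from 3–5 independent experiments.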

Data set [2] has as its system RAW264.7. Put plainly: Antiinflammatory activity against LPS-stimulated mouse RAW264.7 cells assessed as inhibition of IL-6 accumulation at 10 uM pretreated for 2 hrs before LPS challenge after 22 hrs by ELISA relative to control. The data set is classed as functional. Set-up: Activity: scale not given: the % may be the effect or the level left. A digest of the protocol:
as §1
On the technique in general: In an ELISA, binding on a coated surface is turned into a signal by an enzyme label.

For data set [3], the system named is RAW264.7. Put plainly: Cytotoxicity against LPS-stimulated mouse RAW264.7 cells at 10 uM pretreated for 2 hrs before LPS challenge after 22 hrs. The data set is classed as cell-based. Conditions: raw264.7, 22 h.
The test system of data set [4] is RAW264.7. Put plainly: Antiinflammatory activity against LPS-stimulated mouse RAW264.7 cells assessed as inhibition of TNFalpha accumulation pretreated for 2 hrs before LPS challenge after 22 hrs by ELISA relative to control. The data set is classed as functional, cell-based. The procedure, abridged: (§2)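 Macrophages plated overnight at 4.0 × 10⁶/plate at 37 °C, 5% CO₂, and pretreated 2 h with compound at 1, 2.5, 5.0 and 10 (concentration series), then stimulated with LPS for 22 h. Cytokine in culture media quantified by ELISA and normalized to total cellular protein, measured after lysis in Tris–NP40–SDS buffer and protein assay.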

Data set [5] concerns RAW264.7. In words: Antiinflammatory activity against LPS-stimulated mouse RAW264.7 cells assessed as inhibition of IL-6 accumulation pretreated for 2 hrs before LPS challenge after 22 hrs by ELISA relative to control. The format is functional, cell-based. The procedure, abridged: as §2

Each structure is given as a SMILES string. Calls of active or inactive are those of the source. The rule behind the calls is not given here.

Consider 24 compounds from ChEMBL document CHEMBL1156207, “Synthesis of mono-carbonyl analogues of curcumin and their effects on inhibition of cytokine release in LPS-stimulated RAW 264.7 macrophages” (Bioorg Med Chem, 2010).

Turning to `O=C1/C(=C/c2ccccc2C(=O)O)CC/C1=C\c1ccccc1C(=O)O`, the outcome in data set [1] was inactive. Further, the Activity in data set [2] came to 60%.
As to `O=C(/C=C/c1c(F)cccc1F)/C=C/c1c(F)cccc1F`, in data set [1], the result was Active. Moreover, the Activity in data set [2] is given as 60%; in data set [3] it was “Non-toxic”. In addition, the inhibition result in data set [4] and in data set [5] was “Dose-dependent effect” in each case.
On to `O=C1/C(=C/c2c(F)cccc2F)CC/C1=C\c1c(F)cccc1F`, for which the result in data set [1] and in data set [2] was inactive.
For `O=C1/C(=C/c2cc(F)ccc2F)CC/C1=C\c1cc(F)ccc1F`, the result in data set [1] and in data set [2] was inactive.
Take `O=C(/C=C/c1ccc(Cl)cc1Cl)/C=C/c1ccc(Cl)cc1Cl`: the result in data set [1] and in data set [2] was inactive.
As for `O=C1/C(=C\c2ccccc2C(=O)O)CCC/C1=C\c1ccccc1C(=O)O`, the result in data set [1] and in data set [2] was inactive.
In the case of `O=C1/C(=C/c2ccc(Cl)cc2Cl)CCC/C1=C\c1ccc(Cl)cc1Cl`, the result in data set [1] and in data set [2] was inactive.
With `O=C1/C(=C/c2c(F)cccc2F)CCC/C1=C\c1c(F)cccc1F`, the outcome in data set [1] and in data set [2] was inactive.
`O=C1/C(=C/c2cccc(Cl)c2Cl)CC/C1=C\c1cccc(Cl)c1Cl`: the outcome in data set [1] and in data set [2] was inactive.
As for `O=C1/C(=C/c2cc(F)ccc2F)CCC/C1=C\c1cc(F)ccc1F`, the outcome in data set [1] and in data set [2] was inactive.
`O=C1/C(=C/c2cccc(Cl)c2Cl)CCC/C1=C\c1cccc(Cl)c1Cl`: the outcome in data set [1] and in data set [2] was inactive.
Take `O=C1/C(=C/c2ccc(Cl)cc2Cl)CC/C1=C\c1ccc(Cl)cc1Cl`: the outcome in data set [1] and in data set [2] was inactive.
On to `CN(C)CCCOc1ccc(/C=C2\CCC/C(=C\c3ccc(OCCCN(C)C)cc3)C2=O)cc1`, for which the inhibition at 10 µM was 96.9% in data set [1] and 97.1% in data set [2] (Mus musculus, RAW264.7). In data set [3], the Activity result is “Non-toxic”. Also, the inhibition result in data set [4] and in data set [5] was “Dose-dependent effect” in each case.
For the compound `O=C(/C=C/c1ccccc1C(=O)O)/C=C/c1ccccc1C(=O)O`, the result in data set [1] and in data set [2] was inactive.
For the compound `Cc1ccc(/C=C2\CC/C(=C\c3ccc(C)cc3C)C2=O)c(C)c1`, the result in data set [1] was Active. In addition, in data set [2], the result was inactive.
In the case of `COc1cc(OC)c(/C=C/C(=O)/C=C/c2c(OC)cc(OC)cc2OC)c(OC)c1`, in data set [1], the result was Active. Moreover, in data set [2], the Activity was found to be 60%.
On the same counts, the results for `COc1cc(OC)c(/C=C2\CC/C(=C\c3c(OC)cc(OC)cc3OC)C2=O)c(OC)c1` are “inactive” and “inactive”.
The matching figures for `O=C(/C=C/c1cc(F)ccc1F)/C=C/c1cc(F)ccc1F`: “inactive” and “inactive”.
As for `COc1cc(OC)c(/C=C2\CCC/C(=C\c3c(OC)cc(OC)cc3OC)C2=O)c(OC)c1`, the result in data set [1] was Active. Further, the Activity in data set [2] is reported as 60%.
On the same counts, the results for `COc1ccc(/C=C/C(=O)/C=C/c2ccc(OC)cc2OC)c(OC)c1` are “Active” and 60%.
As to `Cc1ccc(/C=C/C(=O)/C=C/c2ccc(C)cc2C)c(C)c1`, the result in data set [1] was Active. Further, the Activity in data set [2] worked out at 60%.
Consider `COc1ccc(/C=C2\CC/C(=C\c3ccc(OC)cc3OC)C2=O)c(OC)c1`, for which, in data set [1], the result was inactive. Besides, the Activity in data set [2] came out at 60%.
Turning to `COc1ccc(/C=C2\CCC/C(=C\c3ccc(OC)cc3OC)C2=O)c(OC)c1`, the outcome in data set [1] and in data set [2] was inactive.
For `Cc1ccc(/C=C2\CCC/C(=C\c3ccc(C)cc3C)C2=O)c(C)c1`, the outcome in data set [1] and in data set [2] was inactive.

Broadly, the inhibition is the change of the read-out against control, counted positive when it falls.
